From ChEMBL document CHEMBL2146434, “Synthesis and biological evaluation of new amino acid and dipeptide derivatives of neocryptolepine as anticancer agents” (J Med Chem, 2012)

System: KB
Assay: Cytotoxicity against human KB cells after 72 hrs by SRB assay
Type: functional, cell-based
Settings: not given

Row | SMILES | IC50 [nM]
1 | Cc1c2c3cc(NC(=O)CN)ccc3nc-2n(C)c2ccccc12.Cl.Cl | 670

System: Lewis lung carcinoma cell line
Assay: Antineoplastic activity against mouse LLC cells xenografted in C57BL/6 mouse assessed as tumor growth inhibition at 30 mg/kg/day, ip administered on day 9 to day 12 of tumor implantation measured on day 21
Type: functional
Settings: route intraperitoneal, read-out: TGI
Procedure, shortened: (§1)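 Mice bore Lewis lung carcinoma (LLC) inoculated subcutaneously and received test agents intraperitoneally at 15–50 mg kg⁻¹ day⁻¹ from day 9 or day 10. A single 100 mg/kg cyclophosphamide dose was the cytostatic control. Tumor growth was followed as the group median, and TGI% was calculated from medians versus untreated controls. Significance was tested by nonparametric Kruskal–Wallis multiple comparison, p < 0.05.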

Row | SMILES | inhibition in vivo at 30 mg/kg/day [%]
2 | Cc1c2c3cc(NC(=O)CN)ccc3nc-2n(C)c2ccccc12.Cl.Cl | 13.5

System: Lewis lung carcinoma cell line
Assay: Antineoplastic activity against mouse LLC cells xenografted in C57BL/6 mouse assessed as tumor growth inhibition at 30 mg/kg/day, ip administered on day 9 to day 12 of tumor implantation measured on day 11
Type: functional
Settings: route intraperitoneal, read-out: TGI
Procedure, shortened: as §1

Row | SMILES | inhibition in vivo at 30 mg/kg/day [%]
3 | Cc1c2c3cc(NC(=O)CN)ccc3nc-2n(C)c2ccccc12.Cl.Cl | 50.1

System: Lewis lung carcinoma cell line
Assay: Antineoplastic activity against mouse LLC cells xenografted in C57BL/6 mouse assessed as tumor growth inhibition at 15 mg/kg/day, ip administered on day 9 to day 13 of tumor implantation measured on day 23
Type: functional
Settings: route intraperitoneal, read-out: TGI
Procedure, shortened: as §1

Row | SMILES | inhibition in vivo at 15 mg/kg/day [%]
4 | Cc1c2c3cc(NC(=O)CN)ccc3nc-2n(C)c2ccccc12.Cl.Cl | 25.8

System: Lewis lung carcinoma cell line
Assay: Antineoplastic activity against mouse LLC cells xenografted in C57BL/6 mouse assessed as tumor growth inhibition at 30 mg/kg/day, ip administered on day 9 to day 12 of tumor implantation measured on day 23
Type: functional
Settings: route intraperitoneal, read-out: TGI
Procedure, shortened: as §1

Row | SMILES | inhibition in vivo at 30 mg/kg/day [%]
5 | Cc1c2c3cc(NC(=O)CN)ccc3nc-2n(C)c2ccccc12.Cl.Cl | 19.7

System: Lewis lung carcinoma cell line
Assay: Antineoplastic activity against mouse LLC cells xenografted in C57BL/6 mouse assessed as tumor growth inhibition at 15 mg/kg/day, ip administered on day 9 to day 13 of tumor implantation measured on day 14
Type: functional
Settings: route intraperitoneal, read-out: TGI
Procedure, shortened: as §1

Row | SMILES | inhibition in vivo at 15 mg/kg/day [%]
6 | Cc1c2c3cc(NC(=O)CN)ccc3nc-2n(C)c2ccccc12.Cl.Cl | 47.4

System: MCF7
Assay: Cytotoxicity against human MCF7 cells after 72 hrs by SRB assay
Type: functional, cell-based
Settings: MCF7, 72 h
Procedure, shortened: (§2)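 IC50 is the compound concentration giving 50% inhibition of cell proliferation. It was determined on normal mouse BALB/3T3 fibroblasts and on human A549, MCF-7 and LoVo cancer lines, with doxorubicin hydrochloride and DiMIQ as reference compounds.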

Row | SMILES | IC50 [nM]
7 | Cc1c2c3cc(NC(=O)CN)ccc3nc-2n(C)c2ccccc12.Cl.Cl | 1450

System: Lewis lung carcinoma cell line
Assay: Antineoplastic activity against mouse LLC cells xenografted in C57BL/6 mouse assessed as tumor growth inhibition at 30 mg/kg/day, ip administered on day 9 to day 12 of tumor implantation measured on day 18
Type: functional
Settings: route intraperitoneal, read-out: TGI
Procedure, shortened: as §1

Row | SMILES | inhibition in vivo at 30 mg/kg/day [%]
8 | Cc1c2c3cc(NC(=O)CN)ccc3nc-2n(C)c2ccccc12.Cl.Cl | 14.3

System: Lewis lung carcinoma cell line
Assay: Antineoplastic activity against mouse LLC cells xenografted in C57BL/6 mouse assessed as tumor growth inhibition at 15 mg/kg/day, ip administered on day 9 to day 13 of tumor implantation measured on day 16
Type: functional
Settings: route intraperitoneal, read-out: TGI
Procedure, shortened: as §1

Row | SMILES | inhibition in vivo at 15 mg/kg/day [%]
9 | Cc1c2c3cc(NC(=O)CN)ccc3nc-2n(C)c2ccccc12.Cl.Cl | 23.9

System: Mus musculus
Assay: Toxicity in C57BL/6 mouse xenografted with mouse LLC cells at 15 mg/kg/day, ip administered on day 9 to day 13 of tumor implantation
Type: organism-based
Set-up: route intraperitoneal
Settings: in vivo
Procedure, shortened: (§3)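 Mouse Lewis lung carcinoma (LLC) cells inoculated sc into mice. Daily dosing from day 9: 15 mg kg⁻¹ day⁻¹ through day 13 or 30 mg kg⁻¹ day⁻¹ through day 12; 25 or 50 mg kg⁻¹ day⁻¹ through day 13. Route is given as ip in tables and text but sc in figure legends. Body weight monitored for loss alongside tumor growth. Single 100 mg/kg cyclophosphamide dose as cytostatic control.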

Row | SMILES | Activity
10 | Cc1c2c3cc(NC(=O)CN)ccc3nc-2n(C)c2ccccc12.Cl.Cl | Toxic

System: not listed separately
Assay: Octanol-water partition coefficient, log P of the compound in PBS buffer at pH 7.4 by spectrophotometric analysis
Type: physicochemical
Settings: not given
Procedure, shortened: (§4)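 Octanol–water partitioning, with log P defined as log(C_octanol/C_water). Compound in the aqueous phase was measured spectrophotometrically, and octanol content was obtained by subtracting the supernatant concentration from the total. Values are the mean of two independent experiments, each run in triplicate.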

Row | SMILES | logD
11 | Cc1c2c3cc(NC(=O)CN)ccc3nc-2n(C)c2ccccc12.Cl.Cl | 0.6

System: Lewis lung carcinoma cell line
Assay: Antineoplastic activity against mouse LLC cells xenografted in C57BL/6 mouse assessed as tumor growth inhibition at 15 mg/kg/day, ip administered on day 9 to day 13 of tumor implantation measured on day 18
Type: functional
Settings: route intraperitoneal, read-out: TGI
Procedure, shortened: as §1

Row | SMILES | inhibition in vivo at 15 mg/kg/day [%]
12 | Cc1c2c3cc(NC(=O)CN)ccc3nc-2n(C)c2ccccc12.Cl.Cl | 0

System: Mus musculus
Assay: Toxicity in C57BL/6 mouse xenografted with mouse LLC cells assessed as body weight loss at 15 mg/kg/day, sc administered on day 9 to day 13 of tumor implantation
Type: organism-based
Set-up: route subcutaneous
Settings: in vivo
Procedure, shortened: (§5)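 Body weight was tracked in C57BL/6 mice bearing subcutaneously inoculated LLC during therapy given daily from day 9 to day 13. A single 100 mg/kg dose of cyclophosphamide served as the cytostatic control group.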

Row | SMILES | Activity
13 | Cc1c2c3cc(NC(=O)CN)ccc3nc-2n(C)c2ccccc12.Cl.Cl | <= 15%

System: Mus musculus
Assay: Toxicity in C57BL/6 mouse xenografted with mouse LLC cells assessed as body weight loss at 30 mg/kg/day, ip administered on day 9 to day 12 of tumor implantation
Type: organism-based
Set-up: route intraperitoneal
Settings: in vivo
Procedure, shortened: as §3

Row | SMILES | Activity
14 | Cc1c2c3cc(NC(=O)CN)ccc3nc-2n(C)c2ccccc12.Cl.Cl | <= 15%

System: Mus musculus
Assay: Toxicity in C57BL/6 mouse xenografted with mouse LLC cells assessed as body weight loss at 50 mg/kg/day, sc administered on day 9 to day 13 of tumor implantation
Type: organism-based
Set-up: route subcutaneous
Settings: in vivo
Procedure, shortened: as §3

Row | SMILES | Activity
15 | Cc1c2c3cc(NC(=O)CN)ccc3nc-2n(C)c2ccccc12.Cl.Cl | <= 15%

System: A549
Assay: Cytotoxicity against human A549 cells after 72 hrs by SRB assay
Type: functional, cell-based
Settings: A549, 72 h
Procedure, shortened: as §2

Row | SMILES | IC50 [nM]
16 | Cc1c2c3cc(NC(=O)CN)ccc3nc-2n(C)c2ccccc12.Cl.Cl | 1310

System: not listed separately
Assay: Solubility of the compound in water
Type: physicochemical
Settings: buffer

Row | SMILES | solubility
17 | Cc1c2c3cc(NC(=O)CN)ccc3nc-2n(C)c2ccccc12.Cl.Cl | soluble

System: Lewis lung carcinoma cell line
Assay: Antineoplastic activity against mouse LLC cells xenografted in C57BL/6 mouse assessed as tumor growth inhibition at 30 mg/kg/day, ip administered on day 9 to day 12 of tumor implantation measured on day 16
Type: functional
Settings: route intraperitoneal, read-out: TGI
Procedure, shortened: as §1

Row | SMILES | inhibition in vivo at 30 mg/kg/day [%]
18 | Cc1c2c3cc(NC(=O)CN)ccc3nc-2n(C)c2ccccc12.Cl.Cl | 55.3

System: LoVo
Assay: Cytotoxicity against human LoVo cells after 72 hrs by SRB assay
Type: functional, cell-based
Settings: not given
Procedure, shortened: as §2

Row | SMILES | IC50 [nM]
19 | Cc1c2c3cc(NC(=O)CN)ccc3nc-2n(C)c2ccccc12.Cl.Cl | 880

System: not listed separately
Assay: Ratio of IC50 for compound to ratio of IC50 for DiMIQ for BALB mouse 3T3 cells
Type: cell-based
Settings: read-out: Ratio IC50

Row | SMILES | selectivity ratio
20 | Cc1c2c3cc(NC(=O)CN)ccc3nc-2n(C)c2ccccc12.Cl.Cl | 5

System: not listed separately
Assay: Dissociation constant, pKa of the compound in PBS buffer at 5 uM at pH 2 to 10 by UV-spectrophotometric analysis
Type: physicochemical
Settings: not given
Procedure, shortened: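 UV spectrophotometric titration at a final compound concentration of 5 μM. At this concentration the absorbance–concentration relationship stayed linear. pKa was read from spectral changes across pH.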

Row | SMILES | pKa at 5 µM
21 | Cc1c2c3cc(NC(=O)CN)ccc3nc-2n(C)c2ccccc12.Cl.Cl | 7.2

System: Lewis lung carcinoma cell line
Assay: Antineoplastic activity against mouse LLC cells xenografted in C57BL/6 mouse assessed as tumor growth inhibition at 30 mg/kg/day, ip administered on day 9 to day 12 of tumor implantation measured on day 14
Type: functional
Settings: route intraperitoneal, read-out: TGI
Procedure, shortened: as §1

Row | SMILES | inhibition in vivo at 30 mg/kg/day [%]
22 | Cc1c2c3cc(NC(=O)CN)ccc3nc-2n(C)c2ccccc12.Cl.Cl | 54.7

System: Mus musculus
Assay: Toxicity in C57BL/6 mouse xenografted with mouse LLC cells at 30 mg/kg/day, ip administered on day 9 to day 12 of tumor implantation
Type: organism-based
Set-up: route intraperitoneal
Settings: in vivo
Procedure, shortened: as §3

Row | SMILES | Activity
23 | Cc1c2c3cc(NC(=O)CN)ccc3nc-2n(C)c2ccccc12.Cl.Cl | Toxic

System: Mus musculus
Assay: Toxicity in C57BL/6 mouse xenografted with mouse LLC cells assessed as body weight loss at 30 mg/kg/day, sc administered on day 9 to day 12 of tumor implantation
Type: organism-based
Set-up: route subcutaneous
Settings: in vivo
Procedure, shortened: as §3

Row | SMILES | Activity
24 | Cc1c2c3cc(NC(=O)CN)ccc3nc-2n(C)c2ccccc12.Cl.Cl | <= 15%

System: Lewis lung carcinoma cell line
Assay: Antineoplastic activity against mouse LLC cells xenografted in C57BL/6 mouse assessed as tumor growth inhibition at 15 mg/kg/day, ip administered on day 9 to day 13 of tumor implantation measured on day 21
Type: functional
Settings: route intraperitoneal, read-out: TGI
Procedure, shortened: as §1

Row | SMILES | inhibition in vivo at 15 mg/kg/day [%]
25 | Cc1c2c3cc(NC(=O)CN)ccc3nc-2n(C)c2ccccc12.Cl.Cl | 26.1

System: not listed separately
Assay: Toxicity in human erythrocytes assessed as hemolysis at 0.3 mM after 30 mins by spectrophotometric analysis
Type: cell-based, Erythrocyte
Settings: read-out: Activity
Procedure, shortened: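 Human erythrocyte suspension under isotonic conditions (pH 7.4, hematocrit 50%). Compound added across a concentration series and incubated 30 min at 37 °C before hemolysis was scored. Mean ± SD of three individual determinations. Statistics by Mann–Whitney U test, p < 0.05.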

Row | SMILES | hemolysis at 0.5 h, 300 µM [%]
26 | Cc1c2c3cc(NC(=O)CN)ccc3nc-2n(C)c2ccccc12.Cl.Cl | 42.5

System: Mus musculus
Assay: Toxicity in C57BL/6 mouse xenografted with mouse LLC cells assessed as body weight loss at 15 mg/kg/day, ip administered on day 9 to day 13 of tumor implantation
Type: organism-based
Set-up: route intraperitoneal
Settings: in vivo
Procedure, shortened: as §5

Row | SMILES | Activity
27 | Cc1c2c3cc(NC(=O)CN)ccc3nc-2n(C)c2ccccc12.Cl.Cl | <= 15%

System: not listed separately
Assay: Octanol-water partition coefficient, log P of the compound in citric buffer at pH 2.5 by spectrophotometric analysis
Type: physicochemical
Settings: not given
Procedure, shortened: as §4

Row | SMILES | logP
28 | Cc1c2c3cc(NC(=O)CN)ccc3nc-2n(C)c2ccccc12.Cl.Cl | -1.9

System: Lewis lung carcinoma cell line
Assay: Antineoplastic activity against mouse LLC cells xenografted in C57BL/6 mouse assessed as tumor growth inhibition at 15 mg/kg/day, ip administered on day 9 to day 13 of tumor implantation measured on day 11
Type: functional
Settings: route intraperitoneal, read-out: TGI
Procedure, shortened: as §1

Row | SMILES | inhibition in vivo at 15 mg/kg/day [%]
29 | Cc1c2c3cc(NC(=O)CN)ccc3nc-2n(C)c2ccccc12.Cl.Cl | 42.4
